# Activity calls are given as the source filed them. No cut-off for these calls is given here.
# Tests used:
# Mus musculus [1] = assay: Induction of bone mineral density in SAMP6 mouse assessed as spine BMD at 30 mg/kg/day, po measured after 3 months; type: functional
# Summary of the method: (§1)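 SAMP6 mice, 5 months old, n = 5 per group, given compound in 0.5% methylcellulose by gavage daily. Dual-energy X-ray absorptiometry under pentobarbital anaesthesia (50 mg/kg ip), animals prone, at 0, 4, 8 and 12 weeks of treatment. Regions of interest were whole body, spine and left hind leg.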
# Rattus norvegicus [2] = assay: Prevention of bone loss in ovariectomized rat assessed as increase in number, thickness, area and connectivity of trabecula at 15 mg/kg/day, po after 3 months by histomorphometry Leica Qwin image analysis; type: functional, organism-based
# Summary of the method: (§2)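 Female rats (205–235 g) randomized by body weight, n = 7 per group: sham, ovariectomized with vehicle, ovariectomized with raloxifene 5 mg/kg/day, and ovariectomized with compound at 7.5, 15 or 30 mg/kg/day. All dosing oral for 3 months. Undecalcified proximal tibia sections analysed by histomorphometry, with comparisons against the sham and ovariectomized groups.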
# Mus musculus [3] = assay: Induction of bone formation in SAMP6 mouse right femora assessed as trabecular formation surface percentage at 30 mg/kg/day, po measured after 3 months by bone histomorphometry; type: functional, Trabecula
# Summary of the method: (§3)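 SAMP6 mice, 5 months old, n = 5 per group (3 male, 2 female), randomized by initial BMD. Given compound in 0.5% methylcellulose by gavage daily for 3 months. Proximal third of the right femur fixed in 4% paraformaldehyde, cut as undecalcified sections, and scored by image analysis for histomorphometry.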
# Mus musculus [4] = assay: Toxicity in SAMP6 mouse assessed as pathological changes in lung at 30 mg/kg/day, po after 3 months by histomorphology; type: organism-based; set-up: route oral; details: in vivo
# Summary of the method: (§4)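 SAMP6 mice, n = 5 per group, dosed orally at 30 mg/kg/day in 0.5% methylcellulose for 3 months. Heart, liver, spleen, lung and kidney harvested, weighed and examined histologically. Organ/body weight indexes, body weight, and 24 h water and food intake (g/g body weight) compared with vehicle controls.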
# Rattus norvegicus [5] = assay: Induction of bone formation in ovariectomized rat assessed as increase in trabecular bone volume percentage at 7.5 mg/kg/day, po after 3 months; type: functional, organism-based; details: Trabecula; summary of the method: as §2
# [6] = Toxicity in ip dosed Kunming mouse assessed as mortality treated for 3 days measured after 17 days; type: organism-based; details: in vivo
# Mus musculus [7] = assay: Induction of bone formation in SAMP6 mouse right femora assessed as trabecular bone volume percentage at 30 mg/kg/day, po measured after 3 months by bone histomorphometry; type: functional, Trabecula; summary of the method: as §3
# Mus musculus [8] = assay: Induction of bone mineral density in SAMP6 mouse assessed as whole body BMD at 30 mg/kg/day, po measured after 3 months; type: functional; summary of the method: as §1
# Rattus norvegicus [9] = assay: Induction of bone formation in ovariectomized rat assessed as decrease in trabecular resorption surface percentage at 30 mg/kg/day, po after 3 months; type: functional, organism-based; details: Trabecula; summary of the method: as §2
# Mus musculus [10] = assay: Toxicity in SAMP6 mouse assessed as pathological changes in kidney at 30 mg/kg/day, po after 3 months by histomorphology; type: organism-based; set-up: route oral; details: in vivo; summary of the method: as §4
# Rattus norvegicus [11] = assay: Toxicity in rat assessed as pathological changes in kidney at 150 mg/kg/day, po after 3 months by histomorphology; type: organism-based; set-up: route oral; details: in vivo
# Summary of the method: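 Rats, n = 7, given oral doses of 150 mg/kg/day for 3 months. Heart, liver, spleen, lung and kidney examined histologically for pathological change.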
# Rattus norvegicus [12] = assay: Prevention of bone loss in po dosed ovariectomized rat assessed as increase in number, thickness, area and connectivity of trabecula after 3 months by histomorphometry Leica Qwin image analysis; type: functional, organism-based; summary of the method: as §2
# Mus musculus [13] = assay: Induction of bone mineral density in SAMP6 mouse assessed as spine BMD at 30 mg/kg/day, po measured first 2 months; type: functional, organism-based; summary of the method: as §1
smiles,measurement,setting,value
CC(=O)c1cc2ccccc2s1,Activity,Mus musculus [1],0.086 g/cm2
same,Activity,Rattus norvegicus [2],Active
same,Activity,Mus musculus [3],5.89%
same,Activity,Mus musculus [4],Non-toxic
same,Activity,Rattus norvegicus [5],Active
same,LD50 at 408 h,[6],> 1580 mg/kg
same,Activity,Mus musculus [7],4.95%
same,Activity,Mus musculus [8],0.068 g/cm2
same,Activity,Rattus norvegicus [9],Active
same,Activity,Mus musculus [10],Non-toxic
same,Activity,Rattus norvegicus [11],Non-toxic
same,Activity,Rattus norvegicus [12],Dose-dependent effect
same,Activity,Mus musculus [13],Active

# Reference: ChEMBL document CHEMBL1156262, “Substituted benzothiophene or benzofuran derivatives as a novel class of bone morphogenetic protein-2 up-regulators: synthesis, structure-activity relationships, and preventive bone loss efficacies in senescence accelerated mice (SAMP6) and ovariectomized rats” (J Med Chem, 2010)
